Structures are written as SMILES. Where only a bound is given, the exact number is not on record here.

For one experiment, the system named is Plasmodium falciparum. The experiment is described as follows: Antimalarial activity against erythrocytic stages of chloroquine-sensitive Plasmodium falciparum 3D7 infected in human O-positive erythrocytes after 48 hrs by SYBR Green-I fluorescence-based method. In kind it is functional, organism-based. The following applies: 3D7, 48 h.
Experiment [1] can be described thus: Cytotoxicity against human HuH7 cells after 24 hrs by MTT assay. The following applies: Huh-7, 24 h. The class given is cell-based. The method, boiled down: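 Huh-7 cells in DMEM with 10% FBS and gentamicin, seeded at 10⁴ cells per well and left overnight. Compounds added for 24 h at 37 °C, 5% CO2, with 10% DMSO as positive control. MTT added for a further 3 h. Formazan dissolved in DMSO after centrifugation, read at 570 nm. IC50 from dose-response curves.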
(Tetrazolium assays rely on reduction of a dye to a coloured formazan, in cell work by metabolically active cells.)

Experiment [2] can be described thus: Selectivity index, ratio for IC50 for human HuH7 cells to IC50 for erythrocytic stages of chloroquine-sensitive Plasmodium falciparum 3D7. In kind it is functional, Huh-7.

The IC50 is the concentration at which inhibition is half-maximal. Lower therefore signals higher potency. As to `COc1ccc(-c2ccc3ncc(C(=O)NCc4ccc(C(F)(F)F)cc4)c(=O)n3c2)cc1`, in the experiment on Plasmodium falciparum, the IC50 is > 100 µM.
On the same count and under the same terms, with `O=C(NCc1ccccc1C(F)(F)F)Nc1cnc2ccccn2c1=O` the figure was 100 µM; with `O=C(NCc1ccc(C(F)(F)F)cc1)Nc1cnc2ccccn2c1=O`, > 100 µM; with `O=C(NCCC(c1ccccc1)c1ccccc1)Nc1cnc2ccccn2c1=O`, > 100 µM.
Turning to `O=C(Nc1ncccc1OCc1ccccc1)Nc1cnc2ccccn2c1=O`, in the experiment with Plasmodium falciparum, the IC50 was > 100 µM.
Same read-out and setting: with `CC(C)N(Cc1ccccc1)C(=O)Nc1cnc2ccccn2c1=O` the figure was 70 µM; with `Cc1ccn2c(=O)c(NC(=O)N(Cc3ccccc3)C(C)C)cnc2c1`, > 100 µM.
Consider `O=C(NCc1cccs1)Nc1cnc2ccc(Cl)cn2c1=O`, for which the IC50 in the experiment with Plasmodium falciparum was > 100 µM.
On the same count and under the same terms, with `COCCNC(=O)Nc1cnc2ccc(Cl)cn2c1=O` the figure was > 100 µM; with `O=C(NCc1ccc(C(F)(F)F)cc1)Nc1cnc2ccc(Cl)cn2c1=O`, > 100 µM; with `O=C(NCc1cccc(C(F)(F)F)c1)Nc1cnc2ccc(Cl)cn2c1=O`, > 100 µM.
On the same count and under the same terms, with `O=C(NCc1ccccc1C(F)(F)F)Nc1cnc2ccc(Cl)cn2c1=O` the figure was > 100 µM; with `CC(C)N(Cc1ccccc1)C(=O)Nc1cnc2ccc(Cl)cn2c1=O`, > 100 µM; with `O=C(NC1CC1)c1cccnc1N1CCN(C(=O)Nc2cnc3ccccn3c2=O)CC1`, > 100 µM.
The same measure, in the same setting: with `CC(C)(C)OC(=O)N1CCN(C(=O)Nc2cnc3ccc(Cl)cn3c2=O)CC1` the figure was > 100 µM; with `O=C(Nc1cnc2ccc(Cl)cn2c1=O)N1CCN(C(=O)c2ccco2)CC1`, > 100 µM.
As to `O=C(Nc1cnc2ccccn2c1=O)OCc1cccc(F)c1`, the IC50 in experiment [1] was > 100 µM; with Plasmodium falciparum, 33 µM. Also, in experiment [2], the “Ratio IC50” value is reported as >3.
In the case of `O=C(Nc1cnc2ccccn2c1=O)OCc1ccc2c(c1)OCO2`, the IC50 in the experiment on Plasmodium falciparum is > 100 µM.
Same read-out and setting: with `O=C(Nc1cnc2ccc(Cl)cn2c1=O)OCc1ccccn1` the figure was > 100 µM; with `O=C(Nc1cnc2ccc(Cl)cn2c1=O)OCc1cccnc1`, > 100 µM.
On to `O=C(Nc1cnc2ccc(Cl)cn2c1=O)OCc1cccc(F)c1`, for which the IC50 in the experiment on Plasmodium falciparum is > 100 µM.
On the same count and under the same terms, with `CCOC(=O)[C@H](Cc1ccccc1)NC(=O)Nc1cnc2ccccn2c1=O` the figure was > 100 µM; with `NC(=O)[C@H](Cc1ccccc1)NC(=O)Nc1cnc2ccccn2c1=O`, > 100 µM; with `CC(C)C[C@H](NC(=O)Nc1cnc2ccccn2c1=O)C(N)=O`, > 100 µM.
Still for that read-out and setting: with `N#C[C@H](Cc1ccccc1)NC(=O)Nc1cnc2ccccn2c1=O` the figure was > 100 µM.
Same read-out and setting: with `CC(C)C[C@@H](C#N)NC(=O)Nc1cnc2ccccn2c1=O` the figure was > 100 µM; with `COc1ccc(CNC(=O)c2cnc3ccccn3c2=O)cc1`, > 100 µM; with `O=C(NCc1cccc(F)c1)c1cnc2ccccn2c1=O`, 43 µM.
Turning to `O=C(NCc1ccccc1C(F)(F)F)c1cnc2ccccn2c1=O`, the IC50 in the experiment on Plasmodium falciparum is > 100 µM.
For the compound `O=C(NCc1cccc(C(F)(F)F)c1)c1cnc2ccccn2c1=O`, the results for the IC50 (in experiment [1]; in the experiment with Plasmodium falciparum) were > 200 µM and 65 µM, respectively. In experiment [2], the “Ratio IC50” value is recorded as >3.
On the same counts, the results for `O=C(NCc1ccc(C(F)(F)F)cc1)c1cnc2ccccn2c1=O` are > 200 µM, 37 µM and >5.4.
For the compound `O=C(NCc1ccc(F)cc1F)c1cnc2ccccn2c1=O`, the figures for the IC50 (in experiment [1]; in the experiment on Plasmodium falciparum) were > 200 µM and 59 µM, respectively. The “Ratio IC50” value in experiment [2] is given as >3.3.
For `O=C(NCCN1CCOCC1)c1cnc2ccccn2c1=O`, the IC50 in the experiment on Plasmodium falciparum is > 100 µM.
On to `CCCCCOc1cccnc1NC(=O)c1cnc2ccccn2c1=O`, for which the IC50 in the experiment on Plasmodium falciparum is > 100 µM.
Compound `O=C(Nc1ncccc1OCc1ccccc1)c1cnc2ccccn2c1=O` came in with an IC50 with Plasmodium falciparum of 100 µM.
On the same count and under the same terms, with `Cc1noc(C)c1NC(=O)c1cnc2ccccn2c1=O` the figure was > 100 µM; with `COc1ccc(C(C)NC(=O)c2cnc3ccccn3c2=O)cc1` (configuration not stated), > 100 µM; with `O=C(NC1CCN(Cc2ccccc2)CC1)c1cnc2ccccn2c1=O`, > 100 µM.
Consider `O=C(c1cnc2ccccn2c1=O)N(Cc1ccccc1F)C1CC1`, for which, in the experiment on Plasmodium falciparum, the IC50 was > 100 µM.
As to `Cc1ccn2c(=O)c(C(=O)NCc3ccc(C(F)(F)F)cc3)cnc2c1`, the results for the IC50 (in experiment [1]; with Plasmodium falciparum) were > 100 µM and 70 µM, respectively. In addition, the “Ratio IC50” value in experiment [2] was >1.4.
Take `COc1ccc(-c2ccc3ncc(C(=O)NCc4cccc(F)c4)c(=O)n3c2)cc1`: in the experiment with Plasmodium falciparum, the IC50 was > 100 µM.
On the same count and under the same terms, with `COc1ccc(-c2ccc3ncc(C(=O)NCC4CCCO4)c(=O)n3c2)cc1` (configuration not stated) the figure was 100 µM.

Source of the values: ChEMBL document CHEMBL3232972, “Synthesis and biological evaluation of some novel pyrido[1,2-a]pyrimidin-4-ones as antimalarial agents” (Eur J Med Chem, 2014).
